Test results reported in the array DNA melting data of Ke et al. (doi:10.1101/2024.01.08.574731).

How the values were obtained:
[1] = melting temperature; fluorescence melt of hairpins on a sequencing array, two-state fit, raised by 9.35 °C to match UV melts; settings: sodium 0.088 M
Outline: (§1)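 With Cy3 and quencher oligos annealed, library hairpins on a sequenced MiSeq flow cell were imaged for Cy3 fluorescence in 50 mM Na-HEPES pH 8.0, 25 mM NaCl, in 2.5 °C steps up to 60 °C. Melting temperature and folding enthalpy were derived from bootstrapped two-state fits of signals normalised to pre-quench Cy3 and to control constructs. Four replicates were combined by inverse variance, with fitted temperatures raised by 9.35 °C to match UV melts.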

[2] = folding enthalpy; higher = less favourable; fluorescence melt of hairpins on a sequencing array, two-state fit; settings: sodium 0.088 M
Outline: as §1

Sequence | Tm [1] [°C] | folding enthalpy [2] [kcal/mol]
GGTACCGGAAACGGTACC (((((((....))))))) | 69 | -30.5
GGTACGCCGAAAGGCACC (((..(((....)))))) | 32 | -8.21
GGTACGCGAAAGCGCACC (((.(((....))).))) | 57.6 | -28.6
GGTACGGAAACGTACC ((((((....)))))) | 65.8 | -37.8
GGTACGTCGAAAGACACC (((..(((....)))))) | 33.3 | -9.89
GGTACTCCGAAAGGAACC (((..(((....)))))) | 25.4 | -9.52
GGTACTGCGAAAGCAACC (((..(((....)))))) | 28.8 | -9.7
GGTACTGGAAACAGTACC (((((((....))))))) | 61.5 | -50.7
GGTACTGGAAACAGTGTC (..((((....))))..) | 28.9 | -13.9
GGTAGACCGAAAGGTACC (((..(((....)))))) | 38 | -19.8
GGTAGACGAAAGTCCACC (((.(((....))).))) | 46.3 | -23.8
GGTAGAGAAATCTACC ((((((....)))))) | 49.2 | -25.2
GGTAGAGCGAAAGCTACC (((..(((....)))))) | 45.5 | -17.3
GGTAGCACGAAAGTGACC (((..(((....)))))) | 32.2 | -13.9
GGTAGCCGAAAGGCAACC (((.(((....))).))) | 57.9 | -23.8
GGTAGCGAAAGCTATACC ((((((....)))..))) | 44 | -15.5
GGTAGCGAAAGCTCCACC ((((((....)))..))) | 38.8 | -13.2
GGTAGCGAAAGCTGAACC ((((((....)))..))) | 38.2 | -17.6
GGTAGCGAAAGCTTACC ((((((....))).))) | 51.6 | -20.9
GGTAGCGGAAACACTACC (((((.(....).))))) | 44.8 | -30.9
GGTAGCGGAAACGCCACC (((.(((....))).))) | 48.3 | -24.8
GGTAGCGGAAACGCTATC (.(((((....))))).) | 51.8 | -29.2
GGTAGCGGAAACGTTACC ((((.((....)).)))) | 50.4 | -32.4

Sequence | Tm [1] [°C] | folding enthalpy [2] [kcal/mol]
GGTAGGCCGAAAGGCACC (((..(((....)))))) | 41.9 | -12
GGTAGGGGAAACCCCACC (((.(((....))).))) | 46.2 | -23.7
GGTAGGGGAAACCTTACC ((((.((....)).)))) | 44.1 | -30.5
GGTAGGGGAAACTCTACC (((((.(....).))))) | 46 | -37.4
GGTAGTGAAAACTACC ((((((....)))))) | 58.5 | -33.4
GGTAGTGGAAACACCACC (((.(((....))).))) | 40 | -20.8
GGTAGTGGAAACGTTACC ((((..(....)..)))) | 34.5 | -17.1
GGTATACGAAAGTAAACC (((.(((....))).))) | 43.6 | -28.4
GGTATCACGAAAGTGACC (((..(((....)))))) | 30 | -9.93
GGTATCCCGAAAGGGACC (((..(((....)))))) | 34.8 | -9.73
GGTATCCGAAAGGACACC (((.(((....))).))) | 47.5 | -25.2
GGTATCGAAAGATCACC ((((((....))).))) | 35 | -21.9
GGTATCGCGAAAGCGACC (((..(((....)))))) | 31.7 | -9.09
GGTATCGGAAACAATACC (((((.(....).))))) | 31.6 | -34.9
GGTATCGGAAACGACACC (((.(((....))).))) | 43.4 | -30.7
GGTATGAAAATACC (((((....))))) | 47.5 | -20.9
GGTATGCGAAAGCAAACC (((.(((....))).))) | 53 | -30.2
GGTATGGGAAACCGTACC ((((.((....)).)))) | 50.5 | -38.5
GGTATTACGAAAGTAACC (((..(((....)))))) | 27.5 | -13.4
GGTATTCCGAAAGGAACC (((..(((....)))))) | 29.4 | -12.8
GGTATTGGAAACAATGCC ((.((((....)))).)) | 47.7 | -37.1
GGTATTGGAAACAGTACC ((((.((....)).)))) | 39.6 | -32.2
GGTCAACCGAAAGGTACC (((..(((....)))))) | 35.1 | -15.9

Sequence | Tm [1] [°C] | folding enthalpy [2] [kcal/mol]
GGTCAACGAAAGTTACC (((.(((....)))))) | 38.2 | -20.6
GGTCACCCGAAAGGGACC (((..(((....)))))) | 48.6 | -17.7
GGTCACGAAAGTGCGACC ((((((....)))..))) | 40.8 | -17.7
GGTCACGAAAGTGTTACC ((((((....)))..))) | 38.2 | -17.1
GGTCACGGAAACGTAACC (((.(((....))).))) | 42.1 | -31.5
GGTCAGAAATGACC (((((....))))) | 53.6 | -28.2
GGTCAGCGAAAGCTCACC (((.(((....))).))) | 41.7 | -18.9
GGTCAGGCGAAAGCCACC (((..(((....)))))) | 35.6 | -11.2
GGTCAGGGAAACCTGATC (.(((((....))))).) | 48.5 | -27.2
GGTCAGGGAAACTTGACC (((((.(....).))))) | 49.5 | -37.9
GGTCATGGAAACATAACC (((.(((....))).))) | 31.6 | -18.5
GGTCATGGAAACATGATC (.(((((....))))).) | 47 | -31.5
GGTCCAGCGAAAGCTACC (((..(((....)))))) | 30.1 | -10.7
GGTCCAGGAAACCAGACC ((((..(....)..)))) | 34.5 | -23.1
GGTCCAGGAAACTGGATC (.(((((....))))).) | 49.7 | -32.1
GGTCCAGGAAACTGGGTC (..((((....))))..) | 39.5 | -15.3
GGTCCCACGAAAGTGACC (((..(((....)))))) | 36.8 | -15.8
GGTCCCCGAAAGGGACC (((.(((....)))))) | 68.4 | -30.6
GGTCCCGAAAGGGACACC ((((((....)))..))) | 54.5 | -8.21
GGTCCCGAAAGGGCGACC ((((((....)))..))) | 46 | -14.3
GGTCCCGAAAGGGGGACC ((((((....)))..))) | 59.2 | -25.4
GGTCCCGAAAGGGTAACC ((((((....)))..))) | 42.2 | -18
GGTCCCGAAAGGGTGACC ((((((....)))..))) | 48 | -19.6

Sequence | Tm [1] [°C] | folding enthalpy [2] [kcal/mol]
GGTCCCGCGAAAGCGACC (((..(((....)))))) | 37.7 | -11.3
GGTCCCGGAAACGAGACC ((((.((....)).)))) | 49.6 | -32
GGTCCCGGAAACGGAACC (((.(((....))).))) | 48 | -36
GGTCCGGCGAAAGCCACC (((..(((....)))))) | 27.1 | -8.92
GGTCCGGGAAACCGGATC (.(((((....))))).) | 58.9 | -24
GGTCCTCGAAAGAGCACC (((.(((....))).))) | 38.5 | -27.1
GGTCCTCGAAAGAGTACC (((.(((....))).))) | 43.4 | -31.1
GGTCCTGAAAAGGACC ((((((....)))))) | 68.2 | -30.9
GGTCCTGGAAACAGGGCC ((.((((....)))).)) | 60.8 | -46.3
GGTCCTGGAAACGGGACC (((((.(....).))))) | 57.3 | -57.4
GGTCGACGAAAGTCACC (((.(((....)))))) | 50.9 | -16.2
GGTCGACGAAAGTCCACC (((.(((....))).))) | 43.9 | -25.6
GGTCGAGGAAACTCAACC (((.(((....))).))) | 37 | -29.5
GGTCGCCGAAAGGCAACC (((.(((....))).))) | 56.1 | -24.6
GGTCGCGAAAGCGAAACC ((((((....)))..))) | 50 | -11.9
GGTCGCGAAAGCGAACC ((((((....))).))) | 67.3 | -15.2
GGTCGCGAAAGCGCACC ((((((....))).))) | 60.3 | -20.8
GGTCGCGGAAACGCGATC (.(((((....))))).) | 63.7 | -17.6
GGTCGGCGAAAGCCAACC (((.(((....))).))) | 55.3 | -21
GGTCGGCGAAAGCCCACC (((.(((....))).))) | 46.9 | -21.7
GGTCGGCGAAAGCCTACC (((.(((....))).))) | 53.5 | -25.9
GGTCGGGGAAACTCGACC (((((.(....).))))) | 58 | -42.8
